{"data": "Experimental data gathered from unrelated publications", "effect on": "cell growth or viability", "note": "Lines come from different studies, so protocols differ."}
{"Compound": "COc1ccc(C#N)cc1-c1c[nH]c2ncc(-c3cncc(C(=O)N(C)C)c3)cc12", "cell line": "K562", "method": "MTT", "time": "72 h", "endpoint": "GI50", "result": "330 nM"}
{"Compound": "C=CC(=O)NC1CCN(c2ncc3ncnc(Nc4ccc(Oc5ccc6c(c5)ncn6C)c(C)c4)c3n2)CC1", "cell line": "COR-L88", "endpoint": "EC50", "result": "313 nM"}
{"Compound": "C=CS(=O)(=O)Nc1ccc(OC)c(-c2c[nH]c3ncc(-c4cncc(C(=O)N(C)C)c4)cc23)c1", "cell line": "K562", "method": "MTT", "time": "72 h", "endpoint": "GI50", "result": "> 1000 nM"}
{"Compound": "C=CC(=O)c1cccnc1Nc1cccc(C(F)(F)F)c1", "cell line": "HCT-15", "method": "SRB", "time": "48 h", "endpoint": "GI50", "result": "15400 nM"}
{"Compound": "COc1cc2c3c(n(CCCn4ccnc4)c(=O)c2cc1OC)-c1nc2c(cc1C3=O)OCO2", "cell line": "K562", "method": "MTS", "time": "72 h", "endpoint": "IC50", "result": "580 nM"}
{"Compound": "O=C(O)c1ccccc1Nc1cccc(C(F)(F)F)c1", "cell line": "HCT-15", "method": "SRB", "time": "48 h", "endpoint": "GI50", "result": "> 30000 nM"}
{"Compound": "CCC[C@H]1NC(=O)[C@H](Cc2cc(Cl)ccc2-c2cnn(C)c2)N(C)C(=O)[C@H](CC(C)C)NC(=O)[C@@H](N(C)C(=O)[C@H](CCCCN2CCOCC2)NC(=O)[C@@H](c2cccnc2)C2CCCCC2)CCCCNC1=O", "cell line": "NCI-H446", "method": "MTT", "time": "5 days", "endpoint": "GI50", "result": "4200 nM"}
{"Compound": "Cc1sc2c(c1C)C(c1ccc(Cl)cc1)=N[C@@H](CC(=O)NCCCCCCCCNC(=O)COc1cccc3c1C(=O)N(C1CCC(=O)NC1=O)C3=O)c1nnc(C)n1-2 (stereo partly shown)", "cell line": "K562", "method": "ATP luminescence", "endpoint": "IC50", "result": "343 nM"}
{"Compound": "CN(C)C(=O)c1cncc(-c2cnc3[nH]cc(-c4ccccc4C(F)(F)F)c3c2)c1", "cell line": "K562", "method": "MTT", "time": "72 h", "endpoint": "GI50", "result": "453 nM"}
{"Compound": "O=C(NO)c1ccc(CNc2nc3cccc(-c4ccc5c(c4)OCO5)n3n2)cc1", "cell line": "SN12C", "method": "SRB", "endpoint": "GI50", "result": "720 nM"}
{"Compound": "C=CC(=O)c1cccnc1Nc1cc(C(F)(F)F)ccc1OCc1ccccc1", "cell line": "HCT-15", "method": "SRB", "time": "48 h", "endpoint": "GI50", "result": "19500 nM"}
{"Compound": "COc1cc2c3c(n(CCCNC(C)C)c(=O)c2cc1OC)-c1nc2c(cc1C3=O)OCO2", "cell line": "K562", "method": "MTS", "time": "72 h", "endpoint": "IC50", "result": "182 nM"}
{"Compound": "CCN(c1cc(-c2ccc(CN3CCOCC3)cc2)cc(C(=O)NCc2c(C)cc(C)[nH]c2=O)c1C)C1CCOCC1", "cell line": "HT-1376", "method": "ATP luminescence", "time": "18 days", "endpoint": "GI50", "result": "385 nM"}
{"Compound": "C=C(F)C(=O)N1CCN(c2nc(OC[C@@H]3CCCN3C)nc3c2CCN(c2cccc4cccc(Cl)c24)C3)C[C@@H]1CC#N", "cell line": "NCI-H1373", "method": "ATP luminescence", "notes": "3D culture", "endpoint": "IC50", "result": "5.15 nM"}
{"Compound": "CCCN1C(=O)[C@H](CC(C)C)NC(=O)[C@@H](N(C)C(=O)[C@H](CC2CCC2)NC(=O)[C@@H]2C[C@@H](F)CN2C(=O)[C@@](C)(O)C(F)(F)F)CCCCNC(=O)C2(CC2)NC(=O)[C@@H]1Cc1cc(Cl)ccc1Cl", "cell line": "NCI-H446", "method": "MTT", "time": "5 days", "endpoint": "GI50", "result": "28 nM"}
{"Compound": "COc1ccc(N)cc1-c1c[nH]c2ncc(-c3cncc(C(=O)N(C)C)c3)cc12", "cell line": "K562", "method": "MTT", "time": "72 h", "endpoint": "GI50", "result": "175 nM"}
